Results taken from ChEMBL document CHEMBL1153766, “Regioselective reaction: synthesis and pharmacological study of Mannich bases containing ibuprofen moiety” (2009).
Calls of active or inactive are those of the source. The calls are words filed in the database; no cut-off is given here.

How the values were obtained:
Mus musculus = assay: Analgesic activity against Swiss albino mouse assessed as increase in paw licking or jump response at 10 mg/kg, po after 1.5 hrs by hot plate method; type: functional
How it was run: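 Hot-plate test in Swiss albino mice, 6 per group. Compounds given orally by gavage as a suspension in 1% carboxymethyl cellulose, 10 mg/kg. Animals placed on a plate held at 55 ± 1 °C, with paw licking or jumping as the end point. Reaction time recorded at 30, 60 and 90 min after dosing. Percentage increase in reaction time calculated using the maximum tolerated reaction time. Mean ± SEM.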

Rattus norvegicus [1] = assay: Antiinflammatory activity against Wistar albino rat assessed as inhibition of carrageenan-induced paw edema at 20 mg/kg, po administered 30 mins prior to carrageenan challenge measured after 2 hrs; type: functional
How it was run: (§1)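 Carrageenan paw oedema in Wistar albino rats (Winter method). Compounds given orally at 20 mg/kg as a suspension in 1% carboxymethyl cellulose, 30 min before 0.1 mL of 1% w/v carrageenan injected into the plantar region of the paw. Paw volume measured by plethysmography at 30, 60, 90, 120, 150 and 180 min. Inhibition calculated relative to vehicle controls. Mean ± SEM.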

Rattus norvegicus [2] = assay: Antiinflammatory activity against Wistar albino rat assessed as inhibition of carrageenan-induced paw edema at 20 mg/kg, po administered 30 mins prior to carrageenan challenge measured after 1.5 hrs; type: functional; how it was run: as §1
Rattus norvegicus [3] = assay: Antiinflammatory activity against Wistar albino rat assessed as inhibition of carrageenan-induced paw edema at 20 mg/kg, po administered 30 mins prior to carrageenan challenge measured after 3 hrs; type: functional; how it was run: as §1
Staphylococcus aureus = assay: Antimicrobial activity against Staphylococcus aureus at 1000 ug after 24 to 48 hrs by well diffusion method; type: functional, organism-based
How it was run: (§2)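 Agar well diffusion against Staphylococcus aureus, Escherichia coli and Aspergillus. Compounds dissolved in DMF (10 mg in 10 mL), and the solution placed into wells cut with a borer. Plates incubated at 37 °C for 24–48 h, then inspected.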

Rattus norvegicus [4] = assay: Antiinflammatory activity against Wistar albino rat assessed as inhibition of carrageenan-induced paw edema at 20 mg/kg, po administered 30 mins prior to carrageenan challenge measured after 0.5 hrs; type: functional; how it was run: as §1
Rattus norvegicus [5] = assay: Antiinflammatory activity against Wistar albino rat assessed as inhibition of carrageenan-induced paw edema at 20 mg/kg, po administered 30 mins prior to carrageenan challenge measured after 1 hrs; type: functional; how it was run: as §1
Rattus norvegicus [6] = assay: Antiinflammatory activity against Wistar albino rat assessed as inhibition of carrageenan-induced paw edema at 20 mg/kg, po administered 30 mins prior to carrageenan challenge measured after 2.5 hrs; type: functional; how it was run: as §1
Aspergillus = assay: Antimicrobial activity against Aspergillus at 1000 ug after 24 to 48 hrs by well diffusion method; type: functional, organism-based; how it was run: as §2
Escherichia coli = assay: Antimicrobial activity against Escherichia coli at 1000 ug after 24 to 48 hrs by well diffusion method; type: functional, organism-based; how it was run: as §2

Row | Compound | Activity (Mus musculus) | inhibition in vivo at 20 mg/kg (Rattus norvegicus [1]) | inhibition in vivo at 20 mg/kg (Rattus norvegicus [2]) | inhibition in vivo at 20 mg/kg (Rattus norvegicus [3]) | Activity (Staphylococcus aureus) | inhibition in vivo at 20 mg/kg (Rattus norvegicus [4]) | inhibition in vivo at 20 mg/kg (Rattus norvegicus [5]) | inhibition in vivo at 20 mg/kg (Rattus norvegicus [6]) | Activity (Aspergillus) | Activity (Escherichia coli)
1 | Cc1ccc(/C=N/n2c(C(C)c3ccc(CC(C)C)cc3)nn(CN3CCOCC3)c2=S)cc1 (centres undefined) | 64.32% | 60% | 64% | 68% | inactive | 0% | 23% | 67% | inactive | inactive
2 | O=C(O)Cc1ccccc1Nc1c(Cl)cccc1Cl [DICLOFENAC] | 79.24% | 87% | 70% | 65% |  | 83% | 59% | 69% |  | 
3 | CC(C)Cc1ccc(C(C)c2nn(CN3CCOCC3)c(=S)n2/N=C/c2ccc([N+](=O)[O-])cc2)cc1 (centres undefined) | 79.6% | 54% | 65% | 73% | inactive | 12% | 52% | 71% | inactive | inactive
4 | CC(C)Cc1ccc(C(C)c2nn(CN3CCOCC3)c(=S)n2/N=C/c2ccc(Cl)cc2)cc1 (centres undefined) | 76.49% | 61% | 61% | 74% | inactive | 90% | 42% | 73% | inactive | inactive
5 | CC(C)Cc1ccc(C(C)C(=O)O)cc1 (centres undefined) [IBUPROFEN] |  | 36% | 25% | 42% |  | 20% | 18% | 39% |  | 
6 | CC(C)Cc1ccc(C(C)c2nn(CN(c3ccccc3)c3ccccc3)c(=S)n2/N=C/c2ccc(Br)cc2)cc1 (centres undefined) |  | 38% | 38% | 57% | inactive | 9% | 10% | 57% | inactive | inactive
7 | CC(C)Cc1ccc(C(C)c2nn(CN3CCN(C)CC3)c(=S)n2/N=C/c2ccc([N+](=O)[O-])cc2)cc1 (centres undefined) | 70.75% | 68% | 82% | 74% | inactive | 38% | 70% | 75% | inactive | inactive
8 | CC(C)Cc1ccc(C(C)c2nnc(S)n2N)cc1 (centres undefined) |  | 45% | 46% | 56% | inactive | 30% | 32% | 50% | inactive | inactive
9 | CC(C)Cc1ccc(C(C)c2nnc(S)n2/N=C/c2ccc(Br)cc2)cc1 (centres undefined) |  | 60% | 65% | 72% | inactive | 0% | 16% | 70% | inactive | inactive
10 | CC(C)Cc1ccc(C(C)c2nnc(S)n2/N=C/c2ccc(Cl)cc2)cc1 (centres undefined) |  | 57% | 52% | 64% | inactive | 62% | 49% | 62% | inactive | inactive
